This passage reports inhibition, Ratio and IC50 results from ChEMBL document CHEMBL1759883, “Synthesis and biological evaluation of indazole derivatives” (Eur J Med Chem, 2011).

Assay [1] concerns the target Nitric oxide synthase, inducible (Rattus norvegicus) (UniProt Q06518). The experiment in a line: Inhibition of iNOS in LPS-stimulated Wistar rat lung assessed as inhibition of [3H]L-arginine to [3H]L-citrulline conversion at 1 mM by liquid scintillation counting. In outline: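 Lungs from male Wistar rats (220–250 g) taken 6 h after i.v. LPS (10 mg/kg in saline), homogenized in Tris buffer pH 7.6 with protease inhibitors, and spun at 2500g. The supernatant was incubated 30 min at 37 °C with 10 µM L-arginine plus 40 nM L-³H-arginine, cofactors, 0.75 mM NADPH (final) and 10 mM EDTA. ³H-citrulline was isolated on Dowex-50W; compounds at 1 mM.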

For assay [2], the target named is Nitric oxide synthase 1 (Rattus norvegicus) (UniProt P29476). The experiment in a line: Inhibition of nNOS in untreated Wistar rat striata assessed as inhibition of [3H]L-arginine to [3H]L-citrulline conversion at 1 mM by liquid scintillation counting.
Another assay is filed under the species Rattus norvegicus. The experiment in a line: Selectivity ratio of inhibition of iNOS in Wistar rat lung to inhibition of nNOS in Wistar rat striata.
Another assay has as its target Nitric oxide synthase 1 (Rattus norvegicus, UniProt P29476). Description: Inhibition of nNOS in untreated Wistar rat striata assessed as inhibition of [3H]L-arginine to [3H]L-citrulline conversion by liquid scintillation counting.

Chain of Nitric oxide synthase 1 (Rattus norvegicus) (P29476 whole entry): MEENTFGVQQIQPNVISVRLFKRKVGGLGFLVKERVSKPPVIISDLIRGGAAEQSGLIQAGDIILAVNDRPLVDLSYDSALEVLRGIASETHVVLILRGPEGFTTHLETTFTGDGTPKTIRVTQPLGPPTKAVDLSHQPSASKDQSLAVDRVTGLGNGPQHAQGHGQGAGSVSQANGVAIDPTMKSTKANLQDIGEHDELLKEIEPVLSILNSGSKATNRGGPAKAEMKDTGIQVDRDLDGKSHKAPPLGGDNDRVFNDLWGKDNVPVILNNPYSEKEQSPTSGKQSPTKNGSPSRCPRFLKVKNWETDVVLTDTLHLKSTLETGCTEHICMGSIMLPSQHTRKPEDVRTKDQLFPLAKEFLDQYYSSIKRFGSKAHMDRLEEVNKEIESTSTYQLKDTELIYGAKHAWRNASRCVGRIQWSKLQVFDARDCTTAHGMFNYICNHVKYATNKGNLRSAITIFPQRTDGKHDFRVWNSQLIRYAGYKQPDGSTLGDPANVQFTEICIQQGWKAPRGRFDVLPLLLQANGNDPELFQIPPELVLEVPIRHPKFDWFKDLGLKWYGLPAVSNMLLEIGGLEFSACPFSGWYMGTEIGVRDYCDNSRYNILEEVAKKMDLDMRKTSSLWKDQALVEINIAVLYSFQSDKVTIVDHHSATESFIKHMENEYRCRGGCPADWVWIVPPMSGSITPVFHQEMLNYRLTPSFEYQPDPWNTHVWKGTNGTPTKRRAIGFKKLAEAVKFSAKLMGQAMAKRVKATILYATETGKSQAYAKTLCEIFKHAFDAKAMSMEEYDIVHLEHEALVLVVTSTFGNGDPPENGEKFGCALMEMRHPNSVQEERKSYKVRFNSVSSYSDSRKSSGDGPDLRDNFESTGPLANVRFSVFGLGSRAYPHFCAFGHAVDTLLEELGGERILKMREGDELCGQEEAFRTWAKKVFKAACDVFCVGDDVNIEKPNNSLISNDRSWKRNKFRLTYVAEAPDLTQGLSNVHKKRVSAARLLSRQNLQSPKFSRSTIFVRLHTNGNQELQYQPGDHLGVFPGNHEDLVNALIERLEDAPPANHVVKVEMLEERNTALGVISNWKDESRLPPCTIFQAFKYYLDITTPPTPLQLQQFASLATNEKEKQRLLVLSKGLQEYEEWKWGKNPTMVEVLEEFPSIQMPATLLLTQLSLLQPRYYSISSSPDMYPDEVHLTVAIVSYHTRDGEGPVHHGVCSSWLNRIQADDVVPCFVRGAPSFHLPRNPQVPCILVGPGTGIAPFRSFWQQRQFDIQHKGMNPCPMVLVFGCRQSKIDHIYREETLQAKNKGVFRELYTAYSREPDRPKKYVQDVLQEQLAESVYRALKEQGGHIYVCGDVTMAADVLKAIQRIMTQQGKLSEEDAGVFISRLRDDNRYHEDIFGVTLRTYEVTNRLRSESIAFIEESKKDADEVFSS
Chain of Nitric oxide synthase, inducible (Rattus norvegicus) (Q06518 whole entry): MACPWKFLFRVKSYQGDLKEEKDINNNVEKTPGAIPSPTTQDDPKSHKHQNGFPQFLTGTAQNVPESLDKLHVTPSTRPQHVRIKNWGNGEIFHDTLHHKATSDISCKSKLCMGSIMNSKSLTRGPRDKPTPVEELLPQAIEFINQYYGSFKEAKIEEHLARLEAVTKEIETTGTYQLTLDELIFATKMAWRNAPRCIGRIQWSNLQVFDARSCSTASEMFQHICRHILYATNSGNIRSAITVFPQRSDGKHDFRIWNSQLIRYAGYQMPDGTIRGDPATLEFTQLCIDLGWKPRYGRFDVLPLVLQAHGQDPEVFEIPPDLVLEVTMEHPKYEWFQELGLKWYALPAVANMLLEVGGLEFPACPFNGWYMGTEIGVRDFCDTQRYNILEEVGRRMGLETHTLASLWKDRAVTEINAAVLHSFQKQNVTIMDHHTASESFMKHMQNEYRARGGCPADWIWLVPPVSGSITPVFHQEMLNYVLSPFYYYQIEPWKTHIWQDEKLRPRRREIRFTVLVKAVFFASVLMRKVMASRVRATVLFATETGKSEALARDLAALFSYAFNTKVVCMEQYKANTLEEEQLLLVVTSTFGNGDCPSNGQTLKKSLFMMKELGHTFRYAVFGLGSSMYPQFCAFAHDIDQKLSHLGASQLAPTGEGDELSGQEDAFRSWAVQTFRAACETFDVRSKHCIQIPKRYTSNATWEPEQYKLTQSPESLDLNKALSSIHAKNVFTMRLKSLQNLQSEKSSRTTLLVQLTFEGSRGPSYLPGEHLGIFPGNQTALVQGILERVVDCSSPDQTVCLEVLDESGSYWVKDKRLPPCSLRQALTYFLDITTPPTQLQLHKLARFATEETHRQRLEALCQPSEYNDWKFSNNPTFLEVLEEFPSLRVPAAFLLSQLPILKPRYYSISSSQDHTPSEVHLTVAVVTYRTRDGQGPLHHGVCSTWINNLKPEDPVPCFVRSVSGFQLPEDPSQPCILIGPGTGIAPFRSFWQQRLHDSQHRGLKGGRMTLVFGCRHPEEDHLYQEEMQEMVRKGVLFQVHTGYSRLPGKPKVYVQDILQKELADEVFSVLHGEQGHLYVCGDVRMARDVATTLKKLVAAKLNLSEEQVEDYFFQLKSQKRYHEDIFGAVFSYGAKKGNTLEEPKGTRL
Chain of Nitric oxide synthase 1 (P29476 whole entry): as the sequence (P29476 whole entry) above

`O=C(O)c1c(F)c(F)c2c(O)n[nH]c2c1F`: the figures for the inhibition in assay [1] and in assay [2] were 42% and 5.4%, respectively.

As for `c1ccc2[nH]ncc2c1`, the inhibition in assay [1] was 45%; in assay [2] it was 11.2%.

In the case of `Oc1n[nH]c2ccccc12`, the inhibition in assay [1] is 55.1%; in assay [2], 31.4%.

For `CCOC(=O)c1c(F)c(F)c(F)c2c(O)n[nH]c12`, the inhibition amounted to 43.7% in assay [1] and 5.6% in assay [2].

As for `FC(F)(F)c1n[nH]c2ccccc12`, the inhibition stood at 80.1% in assay [1] and 69.9% in assay [2].

As for `Fc1c(F)c(F)c(-c2n[nH]c3c(F)c(F)c(F)c(F)c23)c(F)c1F`, in the assay listed under Rattus norvegicus, the Ratio is 10.

For `COC(=O)c1c(F)c(F)c2c(O)n[nH]c2c1F`, the values for the inhibition in assay [1] and in assay [2] were 46.2% and 19.7%, respectively.

On to `O=[N+]([O-])c1c(F)cc(F)c2c(O)n[nH]c12`, for which the Ratio in the assay listed under Rattus norvegicus came out at 6. The figures for the inhibition in assay [1] and in assay [2] were 91% and 14.9%, respectively.

Consider `O=C(O)c1c(F)c(F)c2[nH]nc(O)c2c1F`, for which the inhibition came to 16.3% in assay [1] and 12.1% in assay [2].

Turning to `CCOC(=O)c1c(F)c(F)c2[nH]nc(O)c2c1F`, the inhibition in assay [1] turned out to be 51.8%; in assay [2], 2.5%.

Regarding `Cc1n[nH]c2cc(F)cc(F)c12`, the inhibition in assay [1] was 74.3%; in assay [2], 52.1%.

For `COC(=O)c1c(F)c(F)c2[nH]nc(O)c2c1F`, the figures for the inhibition in assay [1] and in assay [2] were 48.9% and 13.3%, respectively.

`N#Cc1cccc2cn[nH]c12`: the inhibition was determined as 80% in assay [1] and 88% in assay [2].

As to `Oc1n[nH]c2cc(F)cc(F)c12`, the results for the inhibition in assay [1] and in assay [2] were 48.1% and 11.1%, respectively.

Consider `COC(=O)c1c(F)c(F)c(F)c2c(O)n[nH]c12`, for which the inhibition in assay [1] came to 49.6%; in assay [2], 5.1%.

As to `CCOC(=O)c1c(F)c(F)c2c(O)n[nH]c2c1F`, the inhibition in assay [1] amounted to 53.5%; in assay [2], 10.2%.

In the case of `CCc1n[nH]c2ccccc12`, the inhibition in assay [2] was found to be 18.8%.

For the compound `COC(=O)c1c(F)c(F)c(F)c2[nH]nc(O)c12`, the inhibition in assay [1] turned out to be 22.6%; in assay [2], 6.3%.

Turning to `O=C(O)c1c(F)c(F)c(F)c2[nH]nc(O)c12`, the Ratio in the assay filed under Rattus norvegicus amounted to 35. Also, the inhibition amounted to 62.6% in assay [1] and 1.8% in assay [2].

`Cc1n[nH]c2c(F)c(F)ccc12`: the values for the inhibition in assay [1] and in assay [2] were 69.2% and 58.4%, respectively.

For `Cc1n[nH]c2ccccc12`, the figures for the inhibition in assay [1] and in assay [2] were 77.4% and 33.7%, respectively.

With `Oc1n[nH]c2c(F)c(F)ccc12`, the results for the inhibition in assay [1] and in assay [2] were 89.1% and 57.1%, respectively.

Turning to `O=c1[nH][nH]c2ccccc12`, the IC50 at Nitric oxide synthase 1 is above 1000 µM.

Turning to `O=C(O)c1c(F)c(F)c(F)c2c(O)n[nH]c12`, the inhibition amounted to 40.7% in assay [1] and 11.1% in assay [2].

Consider `Cc1n[nH]c2c([N+](=O)[O-])c(F)cc(F)c12`, for which the results for the inhibition in assay [1] and in assay [2] were 92% and 90%, respectively.

With `Cc1n[nH]c2c(F)c(F)c([N+](=O)[O-])cc12`, the values for the inhibition in assay [1] and in assay [2] were 95.6% and 85.4%, respectively.

Regarding `COc1cccc2c[nH]nc12`, in assay [1], the inhibition was 70%.

As to `CCOC(=O)c1c(F)c(F)c(F)c2[nH]nc(O)c12`, the inhibition in assay [1] was determined as 38.7%; in assay [2], 1.2%.

For the compound `Fc1c(F)c(F)c2[nH]ncc2c1F`, in the assay listed under Rattus norvegicus, the Ratio came out at 2. Besides, the inhibition is 98.7% in assay [1] and 43.3% in assay [2].

For `O=[N+]([O-])c1cccc2c(O)n[nH]c12`, the inhibition amounted to 8.2% in assay [1] and 18.9% in assay [2].
